Source: ChEMBL document CHEMBL1828587, “Pyrazolo[1,5-a]pyrimidines, triazolo[1,5-a]pyrimidines and their tricyclic derivatives as corticotropin-releasing factor 1 (CRF₁) receptor antagonists” (Bioorg Med Chem, 2011)
Calls of active or inactive are those of the source. No cut-off for these calls is given here.

Key:
[1] = target: T1, Corticotropin-releasing factor receptor 1 (Homo sapiens, UniProt P34998); test: Displacement of [125I]-CRF from human CRF1 receptor expressed in CHO-K1 cells after 2 hrs by gamma counting; assay type: cell-based
T1 sequence (P34998 whole entry): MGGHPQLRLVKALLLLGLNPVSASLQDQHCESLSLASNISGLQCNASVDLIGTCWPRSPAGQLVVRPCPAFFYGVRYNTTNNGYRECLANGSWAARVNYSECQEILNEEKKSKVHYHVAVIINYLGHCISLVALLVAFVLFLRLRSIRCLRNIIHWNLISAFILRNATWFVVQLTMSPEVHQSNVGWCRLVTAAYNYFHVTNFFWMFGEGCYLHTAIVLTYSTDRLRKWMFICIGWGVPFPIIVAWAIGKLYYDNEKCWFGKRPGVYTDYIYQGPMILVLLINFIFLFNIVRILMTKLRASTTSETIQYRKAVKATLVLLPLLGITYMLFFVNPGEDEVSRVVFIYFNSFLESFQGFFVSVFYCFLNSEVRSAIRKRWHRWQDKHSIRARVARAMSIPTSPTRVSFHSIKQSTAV
Procedure, shortened: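 Crude membranes were made from CRF1-expressing CHO-K1 cells in 50 mmol/l Tris-HCl with 10 mmol/l MgCl, 2 mmol/l EDTA and aprotinin. Membranes were incubated with 125I human/rat CRF (0.5 nmol/l solution added) and test compound (1~10000 nmol/L) for 2 h at room temperature. Bound and free ligand were separated by centrifugation and the pellet washed with PBS/0.01% Triton X-100, then gamma-counted. Nonspecific binding was defined with 1 µmol/l unlabeled CRF. IC50 was taken from concentration–response curves.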

[2] = target: T1, Corticotropin-releasing factor receptor 1; test: Antagonist activity at human CRF1 receptor expressed in CHO-K1 cells assessed as inhibition of CRF-induced cAMP accumulation after 15 mins by cAMP enzyme immunoassay; assay type: functional, cell-based
Procedure, shortened: (§1)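 CRF1-expressing CHO-K1 cells seeded at 1×10^4 cells/well and cultured overnight. Cells were washed with F-12 and preincubated 10 min at 37 °C in F-12 containing 1 mmol/l IBMX. Test compound (1–10000 nmol/l) was then added together with CRF (10 nmol/l in the added medium). After 15 min at 37 °C, intracellular cAMP was measured by enzyme immunoassay. IC50 was taken from concentration–response curves.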

[3] = target: T2, Corticotropin-releasing factor receptor 1 (Rattus norvegicus, UniProt P35353); test: Antagonist activity at rat CRF1 receptor expressed in CHO-K1 cells assessed as inhibition of CRF-induced cAMP accumulation after 15 mins by cAMP enzyme immunoassay; assay type: functional, cell-based; procedure, shortened: as §1
T2 sequence (P35353 whole entry): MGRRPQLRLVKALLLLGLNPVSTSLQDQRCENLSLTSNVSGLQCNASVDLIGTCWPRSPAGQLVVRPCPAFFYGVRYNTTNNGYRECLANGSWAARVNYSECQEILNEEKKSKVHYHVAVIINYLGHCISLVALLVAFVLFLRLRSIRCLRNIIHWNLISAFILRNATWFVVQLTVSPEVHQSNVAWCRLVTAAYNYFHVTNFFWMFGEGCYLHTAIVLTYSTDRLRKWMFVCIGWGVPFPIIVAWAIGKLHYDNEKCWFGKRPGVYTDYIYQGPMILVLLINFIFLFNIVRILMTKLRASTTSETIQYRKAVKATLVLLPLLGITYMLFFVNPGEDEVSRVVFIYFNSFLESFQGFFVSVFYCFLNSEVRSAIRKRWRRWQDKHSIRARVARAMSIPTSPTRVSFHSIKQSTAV

Rattus norvegicus = test: Anxiolytic activity against swim-stress-induced anxiety like behavior in Sprague-Dawley rat assessed as increase in spent time in open arms at 10 mg/kg, po administered 1 hr before stress-challenge by elevated plus-maze test; assay type: functional, organism-based; design: dose 10 mg/kg
Procedure, shortened: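 Male Sprague-Dawley rats (230–280 g) were dosed orally with compound in 0.5% MC, and tested 1 h after dosing. Rats were then placed on the elevated plus-maze (50 cm high) and video-tracked for 5 min for time in and entries into open arms. Results are mean ± S.E., n=16; vehicle vs drug by Dunnett test.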

[4] = AUC (0 to infinity) in rat at 1 mg/kg, iv; assay type: ADME, organism-based; design: dose 1 mg/kg, route intravenous, time infinity; conditions: plasma
Procedure, shortened: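 Single iv dose of 1 mg/kg in saline containing 30% HP-β-CD (w/v), given to fasted male rats (n = 4). Plasma stored at -70 °C. AUC derived from the plasma concentration time course.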

[5] = AUC (0 to infinity) in rat at 10 mg/kg, po; assay type: ADME, organism-based; design: time infinity, dose 10 mg/kg, route oral; conditions: plasma
Procedure, shortened: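 Single oral dose of 10 mg/kg in saline containing 0.5% MC (w/v), given to fasted male rats (n = 4). Heparinized jugular vein blood taken at 1, 2, 4, 6, 8, 24, 48, 72 h. Plasma stored at -70 °C. AUC to infinity derived from the plasma concentration time course.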

[6] = Tmax in rat at 10 mg/kg, po; assay type: ADME, organism-based; design: dose 10 mg/kg, route oral; conditions: in vivo
Procedure, shortened: (§2)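 Fasted male rats (n = 4) received 1 mg/kg iv in saline/30% HP-β-CD or 10 mg/kg po in saline/0.5% MC. Jugular blood was sampled up to 72 h, and plasma obtained by centrifugation and stored at -70 °C. AUC, Cmax, Tmax, T1/2, Vss and CL were derived from plasma concentration–time courses. F = dose-normalized AUCpo/AUCiv ×100.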

[7] = Cmax in rat at 10 mg/kg, po; assay type: ADME, organism-based; design: dose 10 mg/kg, route oral; conditions: in vivo; procedure, shortened: as §2
[8] = Total clearance in rat at 1 mg/kg, iv; assay type: ADME, organism-based; design: dose 1 mg/kg, route intravenous; conditions: in vivo; procedure, shortened: as §2
[9] = Half life in rat at 1 mg/kg, iv; assay type: ADME, organism-based; design: dose 1 mg/kg, route intravenous; conditions: in vivo; procedure, shortened: as §2
[10] = Half life in rat at 10 mg/kg, po; assay type: ADME, organism-based; design: dose 10 mg/kg, route oral; conditions: in vivo; procedure, shortened: as §2
[11] = Volume of distribution at steady state in rat at 1 mg/kg, iv; assay type: ADME, organism-based; design: dose 1 mg/kg, route intravenous; conditions: in vivo, read-out: Vdss; procedure, shortened: as §2
[12] = Oral bioavailability in rat at 10 mg/kg; assay type: ADME, organism-based; conditions: in vivo; procedure, shortened: as §2
[13] = Ratio of drug level in brain to plasma in rat at 10 mg/kg, po after 1 hr; assay type: ADME, organism-based; design: dose 10 mg/kg, route oral; conditions: read-out: BPR
Procedure, shortened: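 Rats were dosed orally at 10 mg/kg. Kp was calculated as brain content divided by plasma concentration, 1.0 h after dosing.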

Row | Structure (SMILES) | IC50 [1] | EC50 [2] | also measured
1 | CCCN(CCC)c1cc(N(CC)c2ccc(OC)cc2Cl)nc2nccn12 | 42 nM | 76 nM | 
2 | CCC(CC)n1ccc2c(Nc3ccc(OC)cc3Cl)nc3ccnn3c21 | 3.2 nM | 0.7 nM | 
3 | CCCN(CCC)c1c(C2CCCC2)c(Nc2ccc(OC)cc2Cl)nc2ccnn12 | 308 nM |  | 
4 | CCCN(CCC)c1c(CC)c(Nc2ccc(OC)cc2Cl)nc2ccnn12 | 4.2 nM | 8.6 nM | 
5 | CCC(CC)n1ccc2c(Cc3c(C)cc(C)cc3C)nc3ccnn3c21 | 7.1 nM | 32.2 nM | 
6 | CCc1cc(Cl)ccc1Nc1nc2ccnn2c2c1ccn2C(CC)CC | 4.7 nM | 3.9 nM | 
7 | CCc1ccc(Oc2nc3ccnn3c3c2ccn3C(CC)CC)c(OC)c1 | 7 nM | 5.6 nM | 
8 | CCCN(CCC)c1c(C)c(Nc2ccc(OC)cc2Cl)nc2ccnn12 | 8 nM | 4 nM | EC50 [3]: 81 nM; Activity (Rattus norvegicus): Active; AUC(0-inf) [4]: 96 ng·h/mL; AUC(0-inf) [5]: 153 ng·h/mL; Tmax [6]: 4 h; Cmax [7]: 27.4 ng/mL; clearance [8]: 186 mL/min/kg; half-life [9]: 1.7 h; half-life [10]: 3.4 h; Vd [11]: 14.4 L/kg; bioavailability [12]: 16%; Kp at 1 h [13]: 6.2
9 | CCCN(CCC)c1cc(N(C)c2ccc(OC)cc2Cl)nc2ncnn12 | 33 nM | 889 nM | 
10 | CCCN(CCC)c1c(C)c(Nc2ccc(OC)cc2Cl)nc2ncnn12 | 8 nM | 9 nM | 
11 | CCCN(CCC)c1cc(N(C)c2ccc(OC)cc2Cl)nc2ccnn12 | 20 nM | 97 nM | 
12 | CCCN(CCC)c1cc(N(CCOC)c2ccc(OC)cc2Cl)nc2ccnn12 | 680 nM |  | 
13 | CCCN(CCC)c1cc(N(CCC)c2ccc(OC)cc2Cl)nc2ccnn12 | 418 nM | 75.7 nM | 
14 | CCCN(CCC)c1cc(N(C)c2ccc(OC)cc2Cl)nc2nccn12 | 67 nM |  | 
15 | C=C(C)CN(c1cc(N(CCC)CCC)n2nccc2n1)c1ccc(OC)cc1Cl | 76.7 nM | 856 nM | 
16 | CCCN(CCC)c1cc(Nc2ccc(OC)cc2Cl)nc2ccnn12 | 61 nM | 53 nM | 

Row | Structure (SMILES) | IC50 [1] | EC50 [2] | also measured
17 | CCCN(CCC)c1nc(N(C)c2ccc(OC)cc2Cl)nc2ccnn12 | 20 nM | 26 nM | 
18 | CCC(CC)n1ccc2c(Nc3c(C)cc(C)cc3C)nc3ccnn3c21 | 6.1 nM | 4.1 nM | 
19 | CCc1cc(OC)ccc1Nc1nc2ccnn2c2c1ccn2C(CC)CC | 2.4 nM | 3.5 nM | 
20 | CCCc1c(Nc2ccc(OC)cc2Cl)nc2ccnn2c1N(CCC)CCC | 32 nM | 95 nM | 
21 | CCC(CC)Nc1cc(Nc2ccc(OC)cc2Cl)nc2ccnn12 | 14 nM | 113 nM | 
22 | CCCN(CCC)c1cc(N(CC2CC2)c2ccc(OC)cc2Cl)nc2ccnn12 | 213 nM |  | 
23 | CCCN(CCC)c1c(C(C)C)c(Nc2ccc(OC)cc2Cl)nc2ccnn12 | 113 nM | 234 nM | 
24 | C=CCN(c1cc(N(CCC)CCC)n2nccc2n1)c1ccc(OC)cc1Cl | 4.4 nM | 28.9 nM | 
25 | CCCN(CCC)c1c(C)c(Nc2ccc(OC)cc2Cl)nc2nccn12 | 12 nM | 46 nM | 
26 | CCC(CC)Nc1cc(N(C)c2ccc(OC)cc2Cl)nc2ncnn12 | 42 nM | 367 nM | 
27 | CCCCc1c(Nc2ccc(OC)cc2Cl)nc2ccnn2c1N(CCC)CCC | 340 nM |  | 
28 | CCCN(CCC)c1cc(N(COC)c2ccc(OC)cc2Cl)nc2ccnn12 | 15 nM | 4.4 nM | 
29 | CCC(CC)Nc1c(C)c(Nc2ccc(OC)cc2Cl)nc2ncnn12 | 16 nM | 58 nM | 
30 | CCCN(CCC)c1cc(N(CC)c2ccc(OC)cc2Cl)nc2ccnn12 | 31.6 nM | 18.6 nM | 
31 | CCCN(CCC)c1c(OC)c(Nc2ccc(OC)cc2Cl)nc2ccnn12 | 13 nM | 883 nM | 
32 | CCC(CC)Nc1c(C)c(Nc2ccc(OC)cc2Cl)nc2ccnn12 | 7.4 nM | 7.4 nM | 
